Assay [1] has as its system L1210. In words: The compound was tested for maximum tolerated dose (MTD) against L1210 cells in […] mice. It counts as functional, Mus musculus. The essentials:
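Acute toxicity in mice by the usual procedure. MTD is the highest dose that can be given without any animal death.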

In assay [2] the test system is L1210. Kind of assay: The compound was tested for optimum dose fraction of MTD against L1210 cells in […] mice. It counts as functional, Mus musculus. In outline:
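L1210 leukaemia, 10^5 cells ip into DBA2 mice. Single ip dose of the acetate salt 24 h later, with 20–30 mice per group. Dose is expressed as a fraction of the MTD, where the MTD (highest dose causing no deaths) is taken as unity.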

Assay [3] relates to Calf thymus DNA. In words: DNA binding affinity constant in calf-thymus DNA at pH 7.4. The format is nucleic-acid assay. The conditions noted are these: Bos taurus. In outline: (§1)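 Calf thymus DNA (4 µg/mL) at 25 °C, with drug at 10^-5 M, titrated with microliter portions of ethidium bromide (100 µg/mL stock in buffer). Fluorescence excitation was 546 nm and emission 590 nm. Apparent affinity constant (Kap) was derived from Scatchard plots of the competition.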

Assay [4] is filed under the species Mus musculus. In words: The mean survival time of treated animals (T) was compared to that of control animals(C) calculated as % T/C = (treated survival/control) x 100. The format is functional. In outline: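 DBA2 mice, 20–30 per group, given 10^5 L1210 cells ip. 24 h later one ip injection of drug (acetate salt, water-soluble); controls get solvent alone. Deaths recorded daily and survivors past 45 days counted as cured. T/C = mean survival treated/control ×100, with significance by Student's t test.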

The subject of assay [5] is Calf thymus DNA. In words: DNA binding affinity constant for calf-thymus DNA at pH 6. The format is nucleic-acid assay. The conditions noted are these: Bos taurus. In outline:
as §1

Assay [6] in a line: Acid dissociation constant (pKa) measured by UV spectroscopy.
For assay [7], the system named is Calf thymus DNA. Kind of assay: DNA binding affinity constant for calf-thymus DNA at pH 5. The format is nucleic-acid assay. The settings on record: Bos taurus. In outline:
as §1

The values below come from ChEMBL document CHEMBL1121362, “DNA intercalating compounds as potential antitumor agents. 1. Preparation and properties of 7H-pyridocarbazoles” (1980).

As a reminder, the MTD is the highest dose tested that stayed within the study's limit of toxicity. Read a low MTD as a narrow tolerated range. As usually defined, the T/C is the ratio of treated to control.

In turn, `COc1ccc2c(c1)c1c3cc[n+](C)cc3ccc1n2C.[I-]` had an MTD in assay [1] of 150 mg/kg. Also, the OD in assay [2] stood at 0.5. In assay [3], this compound displayed a K app of 310000 M⁻¹. For the same compound, the T/C in assay [4] is reported as 115%.
For `COc1ccc2[nH]c3ccc4cc[n+](CCO)cc4c3c2c1.[I-]` the same measures were 100 mg/kg, 0.5, 110000 M⁻¹ and 116%.
In turn, `C[n+]1ccc2c(ccc3[nH]c4ccc(O)cc4c32)c1.[I-]` had a maximal tolerated dose (MTD) in assay [1] of 50 mg/kg. In assay [2], the OD amounted to 0.5. This compound gave a K app in assay [3] of 67000 M⁻¹.
Take `COc1ccc2[nH]c3ccc4cc[n+](C)cc4c3c2c1.[I-]`: in assay [1], the maximum tolerated dose (MTD) is 50 mg/kg. Further, the OD in assay [2] stood at 0.5. The compound also came in with a K app in assay [3] of 290000 M⁻¹.
`COc1ccc2[nH]c3ccc4cccnc4c3c2c1`: the K app turned out to be 32000 M⁻¹ in assay [5], 100000 M⁻¹ in assay [7] and 18000 M⁻¹ in assay [3]. Also, the pKa in assay [6] is 5.25.
As to `COc1ccc2c(c1)c1c3c[n+](C)ccc3ccc1n2C.[I-]`, the MTD in assay [1] is 25 mg/kg. In assay [2], this compound displayed an OD of 0.7. In assay [3], this compound yielded a K app of 695000 M⁻¹. In addition, the T/C in assay [4] was 122%.
In the case of `COc1ccc2c(c1)c1c3ncccc3ccc1n2C`, the K app amounted to 37000 M⁻¹ in assay [5], 157000 M⁻¹ in assay [7] and 23000 M⁻¹ in assay [3]. This compound also registered a pKa in assay [6] of 5.35.
For `COc1ccc2[nH]c3ccc4ccncc4c3c2c1` the same measures were 44000 M⁻¹, 170000 M⁻¹, 35000 M⁻¹ and 5.75.
In assay [1], `C[n+]1cccc2c3c(ccc21)[nH]c1ccccc13.[I-]` had a maximum tolerated dose (MTD) of 50 mg/kg. In assay [2], this compound yielded an OD of 0.5. Besides, the K app in assay [3] turned out to be 60000 M⁻¹.
For `COc1ccc2c(c1)c1c3c[n+](CCN4CCCCC4)ccc3ccc1n2C.[Cl-]` the same measures were 10 mg/kg, 0.5 and 300000 M⁻¹.
For `Oc1ccc2[nH]c3ccc4ccncc4c3c2c1`, the K app in assay [5] was 115000 M⁻¹; in assay [7], 300000 M⁻¹; in assay [3] it was 42000 M⁻¹. This compound also gave a pKa in assay [6] of 6.4.
For the compound `COc1ccc2[nH]c3ccc4cc[n+](CCN5CCCCC5)cc4c3c2c1.[Cl-]`, in assay [1], the MTD worked out at 10 mg/kg. In addition, the OD in assay [2] amounted to 1. The compound also showed a K app in assay [3] of 120000 M⁻¹.
As to `COc1ccc2c(c1)c1c3ccncc3ccc1n2C`, the K app in assay [5] came out at 467000 M⁻¹; in assay [7], 1.1e+06 M⁻¹; in assay [3] it was 123000 M⁻¹. Also, in assay [6], the pKa stood at 6.6.
With `Oc1ccc2[nH]c3ccc4cnccc4c3c2c1`, the results for the K app in assay [5], in assay [7] and in assay [3] were 82000 M⁻¹, 240000 M⁻¹ and 19000 M⁻¹, respectively. Besides, the pKa in assay [6] was 6.75.
Taken in the same sequence, the figures for `Oc1ccc2[nH]c3ccc4cccnc4c3c2c1` were 30000 M⁻¹, 115000 M⁻¹, 16000 M⁻¹ and 5.35.
Turning to `COc1ccc2[nH]c3ccc4c[n+](C)ccc4c3c2c1.[I-]`, the MTD in assay [1] stood at 50 mg/kg. In assay [2], the OD is 0.5. In assay [3], this compound registered a K app of 200000 M⁻¹.
For `COc1ccc2[nH]c3ccc4ncccc4c3c2c1`, the K app worked out at 40000 M⁻¹ in assay [5], 120000 M⁻¹ in assay [7] and 16000 M⁻¹ in assay [3]. Further, the pKa in assay [6] was 5.6.
The compound `C[n+]1ccc2ccc3[nH]c4ccc(O)cc4c3c2c1.[I-]` had an MTD in assay [1] of 25 mg/kg. Also, the OD in assay [2] was determined as 1. Further, the K app in assay [3] is 180000 M⁻¹.
Regarding `COc1ccc2[nH]c3ccc4cnccc4c3c2c1`, the K app in assay [5] came to 110000 M⁻¹; in assay [7], 150000 M⁻¹; in assay [3], 77000 M⁻¹. This compound also came in with a pKa in assay [6] of 6.4.
Taken in the same sequence, the figures for `COc1ccc2c(c1)c1c3cnccc3ccc1n2C` were 250000 M⁻¹, 530000 M⁻¹, 146000 M⁻¹ and 5.9.
